The source of these data is ChEMBL document CHEMBL2375261, “Glycyrrhetinic acid and its analogs: a new class of antifilarial agents” (Bioorg Med Chem Lett, 2013).

Each structure is given as a SMILES string. pIC50: −log10 of the molar value. Values after ≈ are worked out from the molar mass of the structure shown. Active and inactive are the calls of the source. No cut-off for these calls is given here. Where only a bound is given, the exact number is not on record here.

Data set [1] deals with Brugia malayi. In words: Antifilarial activity against female adult Brugia malayi assessed as inhibition of motility after 24 hrs by microscopic analysis. It counts as functional, organism-based. The following applies: for pIC50: Brugia malayi, 24 h. The essentials:
(§1)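 In vitro, female adult worms and microfilariae of Brugia malayi were scored for motility. LC100 is the concentration giving 100% motility inhibition, which is taken as parasite death. IC50 is the concentration giving 50% motility inhibition. Adult worms were also run in a parallel MTT reduction assay, reported as mean % inhibition.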

Data set [2] in a line: Selectivity index, ratio of CC50 for african green monkey Vero cells to IC50 for microfilariae Brugia malayi. The format is functional. The essentials:
(§2)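 Selectivity index was calculated as CC50 (concentration killing 50% of cells) divided by the motility IC50 (concentration giving 50% motility inhibition). This was done separately for female adult worms and for microfilariae of B. malayi.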

Data set [3] concerns Brugia malayi. In words: Antifilarial activity against female adult Brugia malayi assessed as inhibition of MTT reduction at LC100 concentration after 24 hrs. It counts as functional.
Data set [4] is described as follows: Cytotoxicity against african green monkey Vero cells. The format is cell-based. The following applies: chlorocebus sabaeus.
Data set [5] relates to Brugia malayi. In words: Antifilarial activity against microfilariae Brugia malayi assessed as inhibition of motility after 24 hrs by microscopic analysis. It counts as functional, organism-based. The following applies: for pIC50: Brugia malayi, 24 h. The essentials: as §1
Data set [6] relates to Brugia malayi. In words: Antifilarial activity against adult Brugia malayi infected in jirds assessed as decrease in microfilarial activity isolated from host peritoneal cavity at 25 mg/kg, sc qd for 5 days measured after 7 to 8 days. The format is functional, organism-based. The arrangement: dose 25 mg/kg. The gist of the method: (§3)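 Jirds (Meriones unguiculatus) infected with B. malayi were dosed s.c. once daily for 5 days, at 100 mg/kg or, for the reference drug, 25 mg/kg; vehicle-treated animals served as controls (4–6 animals per group). Microfilariae in the peritoneal cavity were assessed on days 7/8 after treatment began. Recovered adult worms were counted as % inhibition over untreated control, with % sterile females scored. Data are mean ± SD, compared by Student's t test.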

The subject of data set [7] is Brugia malayi. In words: Antifilarial activity against adult Brugia malayi infected in jirds assessed as reduction in worms recovered from host at 25 mg/kg, sc qd for 5 days measured after 56 days relative to control. It counts as functional, organism-based. Further details: dose 25 mg/kg. The essentials: as §3
The nature of data set [8]: Selectivity index, ratio of CC50 for african green monkey Vero cells to IC50 for female adult Brugia malayi. It counts as functional. The gist of the method: as §2
In data set [9] the test system is Brugia malayi. In words: Antifilarial activity adult against Brugia malayi infected in jirds assessed as sterile female worms recovered from host at 25 mg/kg, sc qd for 5 days measured after 56 days relative to control. It counts as functional. The following applies: route subcutaneous. The gist of the method: as §3
Data set [10] relates to Brugia malayi. In words: Antifilarial activity against adult Brugia malayi infected in jirds assessed as decrease in microfilarial activity isolated from host peritoneal cavity at 100 mg/kg, sc qd for 5 days measured after 7 to 8 days. It counts as functional, organism-based. Further details: dose 100 mg/kg. The essentials:
as §3

For data set [11], the system named is Brugia malayi. In words: Ratio of diethylcarbamazine citrate IC50 to compound IC50 for female adult Brugia malayi. The format is functional.
Data set [12] concerns Brugia malayi. In words: Antifilarial activity against adult Brugia malayi infected in jirds assessed as reduction in worms recovered from host at 100 mg/kg, sc qd for 5 days measured after 56 days relative to control. The format is functional. The gist of the method:
as §3

The test system of data set [13] is Brugia malayi. In words: Ratio of diethylcarbamazine citrate LC100 to compound LC100 for female adult Brugia malayi. The format is functional.
The test system of data set [14] is Brugia malayi. In words: Antifilarial activity against adult Brugia malayi infected in jirds assessed as sterile female worms recovered from host at 100 mg/kg, sc qd for 5 days measured after 56 days relative to control. The format is functional. The following applies: route subcutaneous. The essentials: as §3
In data set [15] the test system is Brugia malayi. In words: Ratio of diethylcarbamazine citrate IC50 to compound IC50 for microfilariae Brugia malayi. The format is functional.
A further data set has as its system Meriones unguiculatus. In words: Toxicity against jird infected with adult Brugia malayi assessed as behavioural change at 100 mg/kg, sc qd for 5 days measured up to 56 days. It counts as organism-based. The arrangement: dose 100 mg/kg, route subcutaneous. The following applies: gerbil, in vivo.

In the case of `CCOC(=O)[C@@]1(C)CC[C@]2(C)CC[C@]3(C)C(=CC(=O)[C@@H]4[C@@]5(C)CC[C@H](OC(C)=O)C(C)(C)[C@@H]5CC[C@]43C)[C@@H]2C1`, the LC100 in the data set with Brugia malayi [1] was more than 100 µM. The “Ratio CC50/IC50” value in [2] is on record as 1.16. The “inhibition (INH)” value in the data set on Brugia malayi [3] is given as 28.78%. This compound displayed a 50% cytotoxic concentration (CC50) in data set [4] of 10.3 µg/mL (≈ 19 µM). Also, in the data set on Brugia malayi [5], the LC100 was 50 µM and the pIC50 was 5.05.

As for `CC1(C)[C@@H](O)CC[C@]2(C)[C@H]3C(=O)C=C4[C@@H]5C[C@@](C)(C(=O)O)CC[C@]5(C)CC[C@@]4(C)[C@]3(C)CC[C@@H]12` [ENOXOLONE], in the data set on Brugia malayi [1], the LC100 was more than 100 µM. Also, the “inhibition (INH)” value with Brugia malayi [3] is 21.71%. For the same compound, in the data set with Brugia malayi [5], the LC100 turned out to be 12.5 µM and the pIC50 is 5.92.

In the case of `CCN(CC)C(=O)N1CCN(C)CC1.O=C(O)CC(O)(CC(=O)O)C(=O)O` [DIETHYLCARBAMAZINE CITRATE], the result with Brugia malayi [6] and in the data set with Brugia malayi [7] was inactive. Besides, the LC100 in the data set with Brugia malayi [1] is 800 µM; with Brugia malayi [5], 500 µM. Further, the pIC50 was 3.54 in the data set on Brugia malayi [1] and 3.45 with Brugia malayi [5]. Besides, the “Ratio CC50/IC50” value in data set [2] was determined as 25.7; in data set [8], 31.5. In the data set on Brugia malayi [3], the “inhibition (INH)” value was determined as 64%. The compound also returned a half-maximal cytotoxic concentration (CC50) in data set [4] of 9100 µg/mL. In addition, the Activity with Brugia malayi [9] was 11%.

As to `CCCCCCCCNC(=O)[C@@]1(C)CC[C@]2(C)CC[C@]3(C)C(=CC(=O)[C@@H]4[C@@]5(C)CC[C@H](OC(C)=O)C(C)(C)[C@@H]5CC[C@]43C)[C@@H]2C1`, the result with Brugia malayi [10] and with Brugia malayi [12] was inactive. In the data set with Brugia malayi [11], the “Ratio IC50” value is reported as 16. The LC100 in the data set on Brugia malayi [1] and in the data set on Brugia malayi [5] was 100 µM each time. The negative logarithm of the IC50 (pIC50) was 4.75 with Brugia malayi [1] and 4.38 with Brugia malayi [5]. Besides, the “Ratio CC50/IC50” value is recorded as 2.53 in [2] and 6.01 in data set [8]. In addition, in the data set on Brugia malayi [3], the “inhibition (INH)” value was 52.15%. The compound also registered a CC50 in data set [4] of 106 µg/mL (≈ 170 µM). Besides, in the data set on Brugia malayi [13], the Ratio came to 8. Besides, in the data set on Brugia malayi [14], the Activity was 5%.

As for `COC(=O)[C@@]1(C)CC[C@]2(C)CC[C@]3(C)C(=CC(=O)[C@@H]4[C@@]5(C)CC[C@H](OC(C)=O)C(C)(C)[C@@H]5CC[C@]43C)[C@@H]2C1`, the LC100 with Brugia malayi [1] was more than 100 µM. In data set [2], the “Ratio CC50/IC50” value is 3.58. In addition, the “inhibition (INH)” value in the data set on Brugia malayi [3] stood at 7.47%. For the same compound, the cytotoxic concentration (CC50) in [4] came to 7.92 µg/mL (≈ 15 µM). In addition, in the data set on Brugia malayi [5], the LC100 came to 25 µM and the negative logarithm of the IC50 (pIC50) was 5.66.

In the case of `CC(=O)O[C@H]1CC[C@]2(C)[C@H]3C(=O)C=C4[C@@H]5C[C@@](C)(C(=O)O)CC[C@]5(C)CC[C@@]4(C)[C@]3(C)CC[C@H]2C1(C)C` [ACETOXOLONE], the LC100 with Brugia malayi [1] and in the data set with Brugia malayi [5] was more than 100 µM in each case. Besides, the “inhibition (INH)” value in the data set with Brugia malayi [3] was found to be 9.45%.

In the case of `CCCCCCCCCCCC(=O)O[C@H]1CC[C@]2(C)[C@H]3C(=O)C=C4[C@@H]5C[C@@](C)(C(=O)O)CC[C@]5(C)CC[C@@]4(C)[C@]3(C)CC[C@H]2C1(C)C`, the LC100 in the data set with Brugia malayi [1] and in the data set on Brugia malayi [5] was more than 100 µM throughout. For the same compound, the “inhibition (INH)” value with Brugia malayi [3] amounted to 10.69%.

On to `CC(=O)O[C@H]1CC[C@]2(C)[C@H]3C(=O)C=C4[C@@H]5C[C@@](C)(C(=O)NCc6ccccc6)CC[C@]5(C)CC[C@@]4(C)[C@]3(C)CC[C@H]2C1(C)C`, for which the “Ratio IC50” value in the data set with Brugia malayi [15] worked out at 160. The result with Brugia malayi [10] was inactive. For the same compound, the LC100 with Brugia malayi [1] stood at 25 µM; in the data set with Brugia malayi [5] it was 50 µM. Further, the pIC50 is 5.05 in the data set with Brugia malayi [1] and 5.66 with Brugia malayi [5]. The figures for the Activity with Brugia malayi [12] (route subcutaneous), in the data set on Meriones unguiculatus and with Brugia malayi [14] were 54.21%, “Non-toxic” and 11%, respectively. The entries for the “Ratio CC50/IC50” value in data set [2] and in data set [8] were 264.06 and 66.02, respectively. Besides, the “inhibition (INH)” value in the data set with Brugia malayi [3] amounted to 48.79%. In [4], the CC50 stood at 584 µg/mL (≈ 970 µM). Besides, the Ratio with Brugia malayi [13] is listed as 32.

As usually defined, the CC50 is the concentration at which the toxic effect on the cells reaches its halfway point. As a reminder, the pIC50 is the negative decadic logarithm of the IC50, by convention in mol/L.
